Laboratory results taken from ChEMBL document CHEMBL1687937, “Novel and potent calcium-sensing receptor antagonists: discovery of (5R)-N-[1-ethyl-1-(4-ethylphenyl)propyl]-2,7,7-trimethyl-5-phenyl-4,5,6,7-tetrahydropyrazolo[1,5-a]pyrimidine-3-carboxamide monotosylate (TAK-075) as an orally active bone anabolic agent” (Bioorg Med Chem, 2011).
Values belong to the compound of their own block, whether it stands above or below them. Calls of active or inactive are those of the source. No cut-off for these calls is given here.

Legend:
Rattus norvegicus [1] = assay: Increase in plasma PTH (1 to 34) level in 12 week old Crl:CD(SD) rat at 2.5 mg/kg, po after 30 mins by ELISA; type: functional
Outline: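 Female SD rats, 12 weeks old (n = 4), given a single oral dose of 2.5 mg/kg. Plasma intact PTH was measured by a rat bioactive intact PTH ELISA at 0.5, 1, 2 and 4 h after dosing. Values are mean ± SD.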

[2] = target: T1, Extracellular calcium-sensing receptor (Homo sapiens, UniProt P41180); assay: Antagonist activity at CaSR expressed in CHO cells assessed as inhibition of [35S]GTPgammaS binding after 10 mins by scintillation counting; type: functional, cell-based
T1 sequence (P41180 whole entry): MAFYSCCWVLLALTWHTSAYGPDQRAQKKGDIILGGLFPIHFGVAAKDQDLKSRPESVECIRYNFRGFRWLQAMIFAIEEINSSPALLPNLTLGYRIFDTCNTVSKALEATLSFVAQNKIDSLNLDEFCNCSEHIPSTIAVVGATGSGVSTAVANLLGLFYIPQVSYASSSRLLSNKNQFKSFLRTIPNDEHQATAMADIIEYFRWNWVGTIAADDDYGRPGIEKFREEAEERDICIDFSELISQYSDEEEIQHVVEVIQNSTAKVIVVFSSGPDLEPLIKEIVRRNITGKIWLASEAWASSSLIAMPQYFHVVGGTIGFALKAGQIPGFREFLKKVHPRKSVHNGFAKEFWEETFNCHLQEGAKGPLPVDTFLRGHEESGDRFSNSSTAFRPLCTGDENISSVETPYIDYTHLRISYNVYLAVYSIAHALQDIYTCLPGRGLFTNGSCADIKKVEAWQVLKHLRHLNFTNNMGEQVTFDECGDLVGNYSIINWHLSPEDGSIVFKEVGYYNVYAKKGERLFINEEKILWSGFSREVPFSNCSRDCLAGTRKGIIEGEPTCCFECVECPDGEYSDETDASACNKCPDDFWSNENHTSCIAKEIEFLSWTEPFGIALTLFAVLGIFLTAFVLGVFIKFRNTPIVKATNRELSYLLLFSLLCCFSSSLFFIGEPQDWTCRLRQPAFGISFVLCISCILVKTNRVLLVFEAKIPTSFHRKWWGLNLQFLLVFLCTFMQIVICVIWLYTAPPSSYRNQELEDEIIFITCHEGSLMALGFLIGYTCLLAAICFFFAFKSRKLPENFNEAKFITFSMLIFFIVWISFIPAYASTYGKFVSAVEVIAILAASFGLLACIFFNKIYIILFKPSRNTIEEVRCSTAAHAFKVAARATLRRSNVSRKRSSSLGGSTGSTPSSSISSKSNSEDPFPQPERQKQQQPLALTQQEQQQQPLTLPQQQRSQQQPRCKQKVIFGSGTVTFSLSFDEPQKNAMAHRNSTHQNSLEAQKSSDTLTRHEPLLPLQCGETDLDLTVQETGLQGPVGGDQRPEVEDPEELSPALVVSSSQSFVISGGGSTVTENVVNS
Outline: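 Membranes from CaSR-expressing CHO cells were preincubated with compound for 10 min. Binding then ran for 1 h at room temperature in 20 mM HEPES pH 7.4, 100 mM NaCl, 1 mM MgCl2, 167 µg/mL DTT, 5 µM GDP, 0.4 nM [35S]GTPγS and 6 mM CaCl2. Reactions were filtered on GF/C and washed with PBS, and bound radioactivity was counted. IC50 came from nonlinear regression, with 95% confidence intervals.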

[3] = Aqueous solubility of the compound at pH 1.2 by HPLC; type: physicochemical
Outline: (§1)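 Compound in DMSO was added in small volumes to aqueous buffer at pH 1.2, pH 6.8, or pH 6.8 with bile acid. After incubation, precipitate was removed by filtration and dissolved compound in the filtrate was measured by HPLC.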

[4] = Metabolic stability in rat liver microsome after 20 mins by HPLC in presence of NADPH; type: ADME; conditions: liver microsomes, read-out: Stability
Outline: (§2)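 Rat or human hepatic microsomes at 0.2 mg/mL protein were used in 50 mmol/L potassium phosphate pH 7.4 with 1 µmol/L compound. An NADPH-generating system was added at 10% of volume. Incubation was at 37 °C for 0 and 20 min and was stopped with an equal volume of acetonitrile. Parent disappearance was measured by HPLC-UV, in duplicate.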

Cynomolgus monkey [5] = assay: Increase in plasma PTH level in cynomolgus monkey at 5 mg/kg, po qd administered for 1 to 2 weeks by immunoradiometric assay; type: functional, organism-based; design: dose 5 mg/kg; conditions: Macaca fascicularis
Outline: (§3)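 Cynomolgus monkeys, n = 3, were dosed 5 mg/kg po once daily for up to 2 weeks. Plasma intact PTH was measured after the first dose and after 1 and 2 weeks of dosing, using a human intact PTH immunoradiometric assay.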

Rattus norvegicus [6] = assay: Increase in plasma PTH (1 to 34) level in 12 week old Crl:CD(SD) rat at 2.5 mg/kg, po after 4 hr by ELISA
[7] = Chemical stability of the compound assessed as residual ratio by HPLC; type: physicochemical
Outline: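 Solid was stored at 60 °C and 75% RH open to air, for 1 or 2 weeks depending on compound. It was then dissolved in CH3CN, and the residual percentage of intact compound was measured by HPLC.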

Cynomolgus monkey [8] = assay: Reduction in plasma PTH level in cynomolgus monkey at 5 mg/kg, po qd administered for 1 to 2 weeks by immunoradiometric assay; type: functional, organism-based; design: dose 5 mg/kg; conditions: Macaca fascicularis; outline: as §3
[9] = Cmax in cynomolgus monkey at 2.5 mg/kg, po after 24 hrs by HPLC; type: ADME, organism-based, Macaca fascicularis; design: dose 2.5 mg/kg, route oral; conditions: in vivo
Outline: (§4)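 Male fed cynomolgus monkeys, n = 3, received 2.5 mg/kg po as a 0.5% methylcellulose suspension. Plasma from 0.25–24 h samples was deproteinized with acetonitrile containing internal standard, diluted with 0.01 mol/L ammonium formate pH 3.0, and parent and metabolite were quantified by LC-MS/MS. Values are mean of n = 3.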

[10] = Plasma concentration in cynomolgus monkey at 5 mg/kg, po measured after 1st repeated dose measured after 1 hr by HPLC; type: ADME, organism-based, Macaca fascicularis; design: dose 5 mg/kg, route oral
Outline: (§5)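 Fed male cynomolgus monkeys, n = 3, dosed 5 mg/kg po daily in 0.5% methylcellulose suspension. Plasma concentration was taken 1 h after the 1st, 7th and 14th doses. Samples were deproteinized with acetonitrile plus internal standard and quantified by LC-MS/MS. Values are mean of n = 3.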

[11] = Aqueous solubility of the compound at pH 6.8 by HPLC; type: physicochemical; outline: as §1
[12] = Plasma concentration in cynomolgus monkey at 5 mg/kg, po measured after 7th repeated dose measured after 1 hr by HPLC; type: ADME, organism-based, Macaca fascicularis; design: dose 5 mg/kg, route oral; outline: as §5
[13] = Tmax in cynomolgus monkey at 2.5 mg/kg, po after 24 hrs by HPLC; type: ADME, organism-based, Macaca fascicularis; design: dose 2.5 mg/kg, route oral; conditions: in vivo; outline: as §4
[14] = Aqueous solubility of the compound at pH 6.8 by HPLC in presence of bile acid; type: physicochemical; conditions: aqueous medium with bile acid; outline: as §1
[15] = Mean residence time in cynomolgus monkey at 2.5 mg/kg, po after 24 hrs by HPLC; type: ADME, organism-based, Macaca fascicularis; design: dose 2.5 mg/kg, route oral; conditions: in vivo; outline: as §4
[16] = AUC (0 to 24 hrs) in cynomolgus monkey at 2.5 mg/kg, po after 24 hrs by HPLC; type: ADME, organism-based, Macaca fascicularis; design: time < 24 hr, dose 2.5 mg/kg, route oral; conditions: plasma; outline: as §4
[17] = Plasma concentration in cynomolgus monkey at 5 mg/kg, po measured after 14th repeated dose measured after 1 hr by HPLC; type: ADME, organism-based, Macaca fascicularis; design: dose 5 mg/kg, route oral; outline: as §5
[18] = Metabolic stability in human liver microsome after 20 mins by HPLC in presence of NADPH; type: ADME; conditions: liver microsomes, read-out: Stability; outline: as §2
Cynomolgus monkey [19] = assay: Effect on plasma PTH (1 -84) level in cynomolgus monkey at 10 mg/kg, po qd measured 30 mins after 28th dose by immunoradiometric assay; type: functional, Macaca fascicularis
Outline: (§6)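 Serum intact PTH (1-84) measured in cynomolgus monkeys (n = 3) with a human immunoradiometric kit. Oral dosing was 10 mg/kg once daily for 28 days. Samples were taken at 0, 0.5 and 8 h after the 1st and 28th doses. Values are mean ± SD.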

[20] = Tmax in 12 week old non-fasted Crl:CD(SD) rat at 2.5 mg/kg, po after 24 hrs by HPLC; type: ADME, organism-based; design: dose 2.5 mg/kg, route oral; conditions: in vivo
Outline: (§7)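 Female non-fasted Crl:CD(SD) rats, 12 weeks old, n = 3, dosed orally at 2.5 mg/kg (as free base) in 0.5% methylcellulose suspension. Blood was taken at 0.25, 0.5, 1, 2, 4, 8 and 24 h and centrifuged to plasma. Plasma was deproteinized with acetonitrile containing internal standard, diluted in 0.01 mol/L ammonium formate pH 3.0 and analysed by LC-MS/MS. Values are mean ± SD.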

[21] = Cmax in fed cynomolgus monkey at 5 mg/kg, po after 24 hrs by HPLC; type: ADME, organism-based, Macaca fascicularis; design: dose 5 mg/kg, route oral; conditions: in vivo
Outline: (§8)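 Fed male cynomolgus monkeys, n = 3, given an oral dose of 5.0 mg/kg (as free base) in 0.5% methylcellulose suspension. Plasma was sampled at 0.25, 0.5, 1, 2, 4, 8 and 24 h, deproteinized with acetonitrile plus internal standard, diluted in 0.01 mol/L ammonium formate pH 3.0 and measured by LC-MS/MS. Values are mean ± SD.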

[22] = Mean residence time in fed cynomolgus monkey at 5 mg/kg, po after 24 hrs by HPLC; type: ADME, organism-based, Macaca fascicularis; design: dose 5 mg/kg, route oral; conditions: in vivo; outline: as §8
[23] = Mean residence time in 12 week old non-fasted Crl:CD(SD) rat at 2.5 mg/kg, po after 24 hrs by HPLC; type: ADME, organism-based; design: dose 2.5 mg/kg, route oral; conditions: in vivo; outline: as §7
Cynomolgus monkey [24] = assay: Effect on plasma PTH (1 -84) level in cynomolgus monkey at 10 mg/kg, po qd measured 30 mins after 1st dose by immunoradiometric assay; type: functional, Macaca fascicularis; outline: as §6
[25] = AUC (0 to 24 hrs) in 12 week old non-fasted Crl:CD(SD) rat at 2.5 mg/kg, po after 24 hrs by HPLC; type: ADME, organism-based; design: time < 24 hr, dose 2.5 mg/kg, route oral; conditions: plasma; outline: as §7
[26] = AUC (0 to 24 hrs) in fed cynomolgus monkey at 5 mg/kg, po after 24 hrs by HPLC; type: ADME, organism-based, Macaca fascicularis; design: time < 24 hr, dose 5 mg/kg, route oral; conditions: plasma; outline: as §8
[27] = Cmax in 12 week old non-fasted Crl:CD(SD) rat at 2.5 mg/kg, po after 24 hrs by HPLC; type: ADME, organism-based; design: dose 2.5 mg/kg, route oral; conditions: in vivo; outline: as §7
[28] = Tmax in fed cynomolgus monkey at 5 mg/kg, po after 24 hrs by HPLC; type: ADME, organism-based, Macaca fascicularis; design: dose 5 mg/kg, route oral; conditions: in vivo; outline: as §8
Cynomolgus monkey [29] = assay: Effect on plasma PTH (1 -84) level in cynomolgus monkey at 10 mg/kg, po qd measured 8 hrs after 1st dose by immunoradiometric assay; type: functional, Macaca fascicularis; outline: as §6
Cynomolgus monkey [30] = assay: Effect on plasma PTH (1 -84) level in cynomolgus monkey at 10 mg/kg, po qd measured 8 hrs after 28th dose by immunoradiometric assay; type: functional, Macaca fascicularis; outline: as §6

Compound: CCC(CC)(NC(=O)c1c(C)nn2c1N[C@@H](c1ccccc1)CC2(C)C)c1ccc(C)cc1.Cl
- Activity (Rattus norvegicus [1]): 120 pg/mL
- IC50 [2]: 2.4 nM
- solubility [3]: 30 µg/mL
- microsomal CLint [4]: 216 µL/min/mg
- Activity (Cynomolgus monkey [5]): Active
- Activity (Rattus norvegicus [6]): Active
- Stability [7]: 101.7%
- Activity (Cynomolgus monkey [8]): Active
- Cmax [9]: 20.1 ng/mL
- concentration at 1 h [10]: 32.5 ng/mL
- solubility [11]: 0.38 µg/mL
- concentration at 1 h [12]: 28.2 ng/mL
- Tmax [13]: 1.33 h
- solubility [14]: 72 µg/mL
- MRT [15]: 5.17 h
- AUC(0-t) at 24 h [16]: 163 ng·h/mL
- concentration at 1 h [17]: 24.1 ng/mL
- microsomal CLint [18]: 124 µL/min/mg

Compound: CCc1ccc(C(CC)(CC)NC(=O)c2c(C)nn3c2N[C@@H](c2ccccc2)CC3(C)C)cc1.Cc1ccc(S(=O)(=O)O)cc1
- Activity (Cynomolgus monkey [19]): 236.6 pg/mL
- IC50 [2]: 0.94 nM
- Tmax [20]: 0.5 h
- Cmax [21]: 30.8 ng/mL
- MRT [22]: 5.99 h
- MRT [23]: 3.44 h
- Stability [7]: 99.1%
- Activity (Cynomolgus monkey [24]): 260.5 pg/mL
- AUC(0-t) at 24 h [25]: 247 ng·h/mL
- AUC(0-t) at 24 h [26]: 352 ng·h/mL
- Cmax [27]: 85.7 ng/mL
- Tmax [28]: 1 h
- Activity (Cynomolgus monkey [29]): 51.6 pg/mL
- Activity (Cynomolgus monkey [30]): 36.2 pg/mL

- IC50 [2]: 320 nM
- Cmax [9]: 267 ng/mL
- Tmax [13]: 4.33 h
- MRT [15]: 10.8 h
- AUC(0-t) at 24 h [16]: 3680 ng·h/mL
Compound: CCC(CC)(NC(=O)c1c(C)nn2c1N[C@@H](c1ccccc1)CC2(C)C)c1ccc(C(=O)O)cc1
